Results taken from ChEMBL document CHEMBL4400527, “Development of bioactive gemcitabine-D-Lys6-GnRH prodrugs with linker-controllable drug release rate and enhanced biopharmaceutical profile” (Eur J Med Chem, 2019).

Columns and labels:
[1] = Stability of the compound in RPMI medium at 1 uM measured after 72 hrs by LC-MS/MS analysis; assay type: physicochemical
Outline: (§1)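 Conjugates at 1 µΜ incubated at 37 °C in RPMI with 10% FBS and 1% P/S. Triplicate samples taken at 0, 1, 2, 4, 8, 24, 48 and 72 h, mixed with initial mobile phase, stored at -80 °C. Analysed by LC-MS/MS.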

[2] = target: T1, Gonadotropin-releasing hormone receptor (Homo sapiens, UniProt P30968); assay: Displacement of [125I]-D-Tyr6-His5-GnRH from recombinant human GnRH receptor expressed in HEK293 cell membrane measured after 16 to 19 hrs by gamma counting method; assay type: cell membranes
T1 sequence (P30968 whole entry): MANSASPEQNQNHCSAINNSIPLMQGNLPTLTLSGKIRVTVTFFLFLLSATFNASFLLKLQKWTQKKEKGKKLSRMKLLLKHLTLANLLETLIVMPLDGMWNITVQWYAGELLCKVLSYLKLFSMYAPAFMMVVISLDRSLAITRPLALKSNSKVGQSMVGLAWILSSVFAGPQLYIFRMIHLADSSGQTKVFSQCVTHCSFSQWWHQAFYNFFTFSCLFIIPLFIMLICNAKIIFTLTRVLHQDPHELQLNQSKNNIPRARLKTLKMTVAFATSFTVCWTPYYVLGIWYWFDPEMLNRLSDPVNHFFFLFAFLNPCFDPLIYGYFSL
Outline: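 Membranes from HEK 293 cells stably expressing human GnRH-R were incubated with 100,000-120,000 cpm [¹²⁵I]-D-Tyr⁶-His⁵-GnRH plus increasing conjugate concentrations. Buffer was 25 mM HEPES, 1 mM CaCl₂, 10 mM MgCl₂, 0.5% BSA, pH 7.4, final volume 0.2 mL, 4 °C for 16-19 h. Samples filtered on PEI-soaked GF/C, washed with ice-cold Tris-HCl and gamma counted. Nonspecific binding defined with 1000 nM triptorelin.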

PC-3 = assay: Antiproliferative activity against human PC3 cells measured after 72 hrs by MTT assay; assay type: functional, cell-based; settings: PC-3, 72 h
Outline: (§2)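 Cells (RPMI for DU145, PC3, MDA-MB-231; DMEM for MCF7; 10% FBS, 37 °C, 5% CO₂) plated at 5 x 10³/well. After 24 h, medium replaced with compound at 10-40,000 nM for 72 h. MTT 0.3 mg/mL in PBS for 3 h, formazan dissolved in DMSO, OD at 570 nm with 690 nm reference. IC50 from four-parameter logistic fit; three experiments in triplicate.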

[3] = Prodrug activation in human DU145 cells assessed as dFdU release at 10 uM measured after 8 hrs by LC-MS/MS analysis; assay type: cell-based; settings: du-145, 8 h
Outline: (§3)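 DU145 cells seeded at 2 x 10⁶ cells/well and exposed to 10 µΜ compound for 1, 4 or 8 h. Medium removed, cells washed twice with ice-cold PBS, lysed in ice-cold MeCN-water (3:2) by scraping, then vortexed, sonicated and spun 3 min at 16,060 g. Conjugate, gemcitabine and dFdU quantified per 10⁶ cells.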

DU-145 = assay: Antiproliferative activity against human DU145 cells measured after 72 hrs by MTT assay; assay type: functional, cell-based; settings: DU-145, 72 h; outline: as §2
[4] = Drug level in C57BL/6N mouse blood at 10 mg/kg, ip measured after 15 mins by LC-MS/MS analysis; assay type: ADME, organism-based; settings: whole blood, read-out: Drug uptake
Outline: (§4)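 Male C57BL/6N mice, 8-12 weeks old, fasted overnight (n = 5/group), given conjugate 10 mg/kg (6.3 µmol/kg) IP in saline. Serial tail bleeds of 10 µL at 0.25, 0.5, 1, 2, 4, 6 and 8 h into 0.1 M citric acid, pH 4.5. Stored at -80 °C, processed by protein precipitation and evaporation. Conjugate, gemcitabine and dFdU measured.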

[5] = Prodrug activation in C57BL/6N mouse blood assessed as dFdU release at 10 mg/kg, ip measured up to 8 hrs by LC-MS/MS analysis; assay type: organism-based; settings: in vivo; outline: as §4
[6] = Prodrug activation in human plasma assessed as gemcitabine release at 1 ug/ml measured up to 4 hrs by LC-MS/MS analysis; assay type: cell-free
Outline: (§5)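 Human plasma spiked with conjugate at 1 µg/mL. Triplicate 50 µL samples taken at 0, 0.08, 0.5, 1 and 4 h, mixed with 150 µL acetonitrile and stored at -80 °C. Intact conjugate and released gemcitabine followed.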

[7] = Stability of the compound in human plasma at 1 ug/ml measured up to 4 hrs by LC-MS/MS analysis; assay type: ADME, cell-free; outline: as §5
MDA-MB-231 = assay: Antiproliferative activity against human MDA-MB-231 cells measured after 72 hrs by MTT assay; assay type: functional, cell-based; settings: MDA-MB-231, 72 h; outline: as §2
[8] = Prodrug activation in human DU145 cells assessed as gemcitabine release at 10 uM measured after 8 hrs by LC-MS/MS analysis; assay type: cell-based; settings: du-145, 8 h; outline: as §3
[9] = AUC (1 to 8 hrs) in human DU145 cells assessed per million cells at 10 uM by LC-MS/MS analysis; assay type: ADME, cell-based; design: time 1-8 hr, dose 10 uM; settings: du-145, 10 µM; outline: as §3
[10] = Drug level in C57BL/6N mouse blood at 10 mg/kg, ip measured after 30 mins by LC-MS/MS analysis; assay type: ADME, organism-based; settings: whole blood, read-out: Drug uptake; outline: as §4
MCF7 = assay: Antiproliferative activity against human MCF7 cells measured after 72 hrs by MTT assay; assay type: functional, cell-based; settings: MCF7, 72 h; outline: as §2
[11] = Cmax in human DU145 cells assessed per million cells at 10 uM measured after 4 hrs by LC-MS/MS analysis; assay type: ADME, cell-based; design: dose 10 uM; settings: du-145, 4 h; outline: as §3
[12] = Prodrug activation in C57BL/6N mouse blood assessed as dFdU release at 10 mg/kg, ip measured after 1 hr by LC-MS/MS analysis; assay type: organism-based; settings: in vivo; outline: as §4
[13] = Stability of the compound in RPMI medium assessed as compound degradation at 1 uM measured <24 hrs by LC-MS/MS analysis; assay type: physicochemical; settings: read-out: Drug degradation; outline: as §1
[14] = Prodrug activation in C57BL/6N mouse blood assessed as gemcitabine release at 10 mg/kg, ip measured up to 8 hrs by LC-MS/MS analysis; assay type: organism-based; settings: in vivo; outline: as §4
[15] = Prodrug activation in C57BL/6N mouse blood assessed as gemcitabine release at 10 mg/kg, ip measured after 30 mins by LC-MS/MS analysis; assay type: organism-based; settings: in vivo, 0.5 h; outline: as §4

For `CC(C)C[C@H](NC(=O)[C@@H](CCCCNC(=O)OC[C@H]1O[C@@H](n2ccc(N)nc2=O)C(F)(F)[C@@H]1O)NC(=O)[C@H](Cc1ccc(O)cc1)NC(=O)[C@H](CO)NC(=O)[C@H](Cc1c[nH]c2ccccc12)NC(=O)[C@H](Cc1cnc[nH]1)NC(=O)[C@@H]1CCC(=O)N1)C(=O)N[C@@H](CCCNC(=N)N)C(=O)N1CCC[C@H]1C(=O)NCC(N)=O`, the Stability [1] was “Stable”, the IC50 [2] was 0.00069 µM and the IC50 (PC-3) was > 40 µM. The Drug metabolism [3] was “Metabolite_Notdetected”, the IC50 (DU-145) was > 40 µM and the concentration at 0.25 h [4] was 4000 ng/mL. The Drug metabolism [5] was “Metabolite_Notdetected”, the Drug metabolism [6] was “Metabolite_Notdetected” and the Stability [7] was “Stable”. For the same molecule, the IC50 (MDA-MB-231) was > 40 µM, the Drug metabolism [8] was “Metabolite_Notdetected” and the AUC [9] was 62.8 ng/10^6 cells × hr. The concentration at 0.5 h [10] was 4000 ng/mL and the IC50 (MCF7) was 0.621 µM.
For `CC(C)C[C@H](NC(=O)[C@@H](CCCCNC(=O)O[C@@H]1[C@@H](CO)O[C@@H](n2ccc(N)nc2=O)C1(F)F)NC(=O)[C@H](Cc1ccc(O)cc1)NC(=O)[C@H](CO)NC(=O)[C@H](Cc1c[nH]c2ccccc12)NC(=O)[C@H](Cc1cnc[nH]1)NC(=O)[C@@H]1CCC(=O)N1)C(=O)N[C@@H](CCCNC(=N)N)C(=O)N1CCC[C@H]1C(=O)NCC(N)=O`, the Stability [1] was “Stable”, the IC50 [2] was 0.00011 µM and the IC50 (PC-3) was > 40 µM. The Drug metabolism [3] was “Metabolite_Notdetected”, the IC50 (DU-145) was 9.76 µM and the concentration at 0.25 h [4] was 4000 ng/mL. The Drug metabolism [5] was “Metabolite_Notdetected”, the Drug metabolism [6] was “Metabolite_Notdetected” and the Stability [7] was “Stable”. For the same molecule, the IC50 (MDA-MB-231) was > 40 µM, the Drug metabolism [8] was “Metabolite_Notdetected” and the AUC [9] was 88.7 ng/10^6 cells × hr. For the same molecule, the Cmax [11] was 15 ng/10^6 cells in 4 h, the concentration at 0.5 h [10] was 5000 ng/mL and the IC50 (MCF7) was 0.449 µM.
In the case of `CC(C)C[C@H](NC(=O)[C@@H](CCCCN)NC(=O)[C@H](Cc1ccc(O)cc1)NC(=O)[C@H](CO)NC(=O)[C@H](Cc1c[nH]c2ccccc12)NC(=O)[C@H](Cc1cnc[nH]1)NC(=O)[C@@H]1CCC(=O)N1)C(=O)N[C@@H](CCCNC(=N)N)C(=O)N1CCC[C@H]1C(=O)NCC(N)=O`, the IC50 [2] is reported as 0.0105 µM, the IC50 (PC-3) is reported as > 40 µM and the IC50 (DU-145) is reported as > 40 µM. For the same molecule, the IC50 (MDA-MB-231) was > 40 µM and the IC50 (MCF7) was > 40 µM.
Work on `CC(C)C[C@H](NC(=O)[C@@H](CCCCNC(=O)CCCCCNC(=O)CCC(=O)OC[C@H]1O[C@@H](n2ccc(N)nc2=O)C(F)(F)[C@@H]1O)NC(=O)[C@H](Cc1ccc(O)cc1)NC(=O)[C@H](CO)NC(=O)[C@H](Cc1c[nH]c2ccccc12)NC(=O)[C@H](Cc1cnc[nH]1)NC(=O)[C@@H]1CCC(=O)N1)C(=O)N[C@@H](CCCNC(=N)N)C(=O)N1CCC[C@H]1C(=O)NCC(N)=O` yielded an IC50 [2] of 0.0024 µM, a Drug metabolism [12] of 500 ng/mL and an IC50 (PC-3) of 0.937 µM. For the same molecule, the Drug metabolism [3] was “Metabolite_Notdetected”, the IC50 (DU-145) was 0.684 µM and the Drug metabolism [6] was “Metabolite_Detected”. For the same molecule, the Stability [7] was “Unstable”, the IC50 (MDA-MB-231) was 2.39 µM and the Drug metabolism [8] was “Metabolite_Detected”. It also gave an AUC [9] of 38.6 ng/10^6 cells × hr, a degraded at 24 h, 1 µM [13] of 100% and a Cmax [11] of 8 ng/10^6 cells. The IC50 (MCF7) was 0.0555 µM, the Drug metabolism [14] was “Metabolite_Detected” and the Drug metabolism [15] was 300 ng/mL.
`Nc1ccn([C@@H]2O[C@H](CO)[C@@H](O)C2(F)F)c(=O)n1` [GEMCITABINE] gave an IC50 (PC-3) of 0.416 µM, an IC50 (DU-145) of 0.213 µM and an IC50 (MDA-MB-231) of 1.57 µM. The concentration at 0.5 h [10] was 3 ng/mL and the IC50 (MCF7) was 0.038 µM.
